From ChEMBL document CHEMBL1212785, “In vitro potency of CXA-101, a novel cephalosporin, against Pseudomonas aeruginosa displaying various resistance phenotypes, including multidrug resistance” (2010)
Values after ≈ are worked out from the molar mass of the structure shown.

Assays:
Assay type in all cases: functional
Pseudomonas aeruginosa [1] = assay: Antimicrobial activity against multidrug resistant Pseudomonas aeruginosa isolates by broth microdilution method
Procedure, shortened: (§1)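 Nonduplicate, nonurine, drug-resistant clinical isolates collected from 40 US hospitals, October 2005 to March 2008. MICs determined by CLSI reference broth microdilution. The cephalosporin was tested alone and with tazobactam fixed at 4 μg/ml. Comparators were tested by the same method. P. aeruginosa ATCC 27853 served as quality control, with ranges of 0.25 to 1 μg/ml for both regimens.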

Pseudomonas aeruginosa [2] = assay: Antimicrobial activity against imipenem resistant Pseudomonas aeruginosa isolates by broth microdilution method; procedure, shortened: as §1
Pseudomonas aeruginosa [3] = assay: Antimicrobial activity against Ceftazidime resistant Pseudomonas aeruginosa isolates by broth microdilution method; procedure, shortened: as §1
Pseudomonas aeruginosa [4] = assay: Antimicrobial activity against piperacillin-tazobactam resistant Pseudomonas aeruginosa isolates by broth microdilution method; procedure, shortened: as §1
Pseudomonas aeruginosa [5] = assay: Antimicrobial activity against tobramycin resistant Pseudomonas aeruginosa isolates by broth microdilution method; procedure, shortened: as §1
Pseudomonas aeruginosa [6] = assay: Antimicrobial activity against drug resistant Pseudomonas aeruginosa isolates by broth microdilution method; procedure, shortened: as §1

Compound	MIC50 (Pseudomonas aeruginosa [1]) [µg/mL]	MIC90 (Pseudomonas aeruginosa [1]) [µg/mL]	MIC50 (Pseudomonas aeruginosa [2]) [µg/mL]	MIC90 (Pseudomonas aeruginosa [2]) [µg/mL]	MIC50 (Pseudomonas aeruginosa [3]) [µg/mL]	MIC90 (Pseudomonas aeruginosa [3]) [µg/mL]	MIC50 (Pseudomonas aeruginosa [4]) [µg/mL]	MIC90 (Pseudomonas aeruginosa [4]) [µg/mL]	MIC50 (Pseudomonas aeruginosa [5]) [µg/mL]	MIC90 (Pseudomonas aeruginosa [5]) [µg/mL]	MIC50 (Pseudomonas aeruginosa [6]) [µg/mL]	MIC90 (Pseudomonas aeruginosa [6]) [µg/mL]	MIC (Pseudomonas aeruginosa [2]) [µg/mL]
O=C(O)c1cn(C2CC2)c2cc(N3CCNCC3)c(F)cc2c1=O [CIPROFLOXACIN]	32 (≈ 96.6 µM)	64 (≈ 193 µM)	8 (≈ 24.1 µM)	64 (≈ 193 µM)	2 (≈ 6.04 µM)	32 (≈ 96.6 µM)	1	32	32 (≈ 96.6 µM)	128 (≈ 386 µM)	–	–	–
CO/N=C(\C(=O)N[C@@H]1C(=O)N2C(C(=O)[O-])=C(C[N+]3(C)CCCC3)CS[C@H]12)c1csc(N)n1 [CEFEPIME]	16 (≈ 33.3 µM)	64 (≈ 133 µM)	8 (≈ 16.6 µM)	32 (≈ 66.6 µM)	256 (≈ 533 µM)	256 (≈ 533 µM)	16	32	–	–	16 (≈ 33.3 µM)	64 (≈ 133 µM)	–
Cn1c(N)c(NC(=O)NCCN)c[n+]1CC1=C(C(=O)O)N2C(=O)[C@@H](NC(=O)/C(=N\OC(C)(C)C(=O)[O-])c3nsc(N)n3)[C@H]2SC1 [CEFTOLOZANE]	2 (≈ 3 µM)	> 64	2 (≈ 3 µM)	8 (≈ 12 µM)	4 (≈ 6 µM)	16 (≈ 24 µM)	2	8	2 (≈ 3 µM)	64 (≈ 96 µM)	2 (≈ 3 µM)	2 (≈ 3 µM)	–
C[C@@H](O)[C@H]1C(=O)N2C(C(=O)O)=C(S[C@@H]3CN[C@H](C(=O)N(C)C)C3)[C@H](C)[C@H]12 [MEROPENEM]	16 (≈ 41.7 µM)	128 (≈ 334 µM)	16 (≈ 41.7 µM)	32 (≈ 83.4 µM)	4 (≈ 10.4 µM)	32 (≈ 83.4 µM)	2	32	16 (≈ 41.7 µM)	128 (≈ 334 µM)	8 (≈ 20.9 µM)	32 (≈ 83.4 µM)	–
C[C@@H](O)[C@H]1C(=O)N2C(C(=O)O)=C(SCCNC=N)C[C@H]12 [IMIPENEM ANHYDROUS]	16 (≈ 53.4 µM)	128 (≈ 428 µM)	16 (≈ 53.4 µM)	32 (≈ 107 µM)	64 (≈ 214 µM)	256 (≈ 855 µM)	64	256	128 (≈ 428 µM)	256 (≈ 855 µM)	8 (≈ 26.7 µM)	32 (≈ 107 µM)	16 (≈ 53.4 µM)
C[C@H]1COc2c(N3CCN(C)CC3)c(F)cc3c(=O)c(C(=O)O)cn1c23.C[C@H]1COc2c(N3CCN(C)CC3)c(F)cc3c(=O)c(C(=O)O)cn1c23.O [LEVOFLOXACIN]	32	128	16	64	4	64	4	64	32	128	8	64	–
NC[C@H]1O[C@H](O[C@H]2[C@H](O)[C@@H](O[C@H]3O[C@H](CO)[C@@H](O)[C@H](N)[C@H]3O)[C@H](N)C[C@@H]2N)[C@H](N)C[C@@H]1O [TOBRAMYCIN]	128 (≈ 274 µM)	256 (≈ 548 µM)	1 (≈ 2.14 µM)	64 (≈ 137 µM)	1 (≈ 2.14 µM)	4 (≈ 8.56 µM)	1	4	32 (≈ 68.4 µM)	128 (≈ 274 µM)	2 (≈ 4.28 µM)	128 (≈ 274 µM)	–
CC(C)(O/N=C(\C(=O)N[C@@H]1C(=O)N2C(C(=O)[O-])=C(C[n+]3ccccc3)CS[C@H]12)c1csc(N)n1)C(=O)O [CEFTAZIDIME]	64 (≈ 117 µM)	256 (≈ 468 µM)	16 (≈ 29.3 µM)	128 (≈ 234 µM)	16 (≈ 29.3 µM)	64 (≈ 117 µM)	32	128	–	–	16 (≈ 29.3 µM)	128 (≈ 234 µM)	–
